This is an account of results in ChEMBL document CHEMBL1914356, “Maslinic acid derivatives induce significant apoptosis in b16f10 murine melanoma cells” (2011).

The subject of assay [1] is B16-F10. As to the kind of experiment: Induction of apoptosis in mouse B16F10 cells assessed as total apoptosis at 1 to 10 uM after 24 hrs using annexin V-FITC/propidium iodide staining by flow cytometry. Format: functional, cell-based. A digest of the protocol: (§1)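 B16-F10 cells grown in DMEM with 4 mM L-glutamine, 1.5 g/L bicarbonate, 1 mM pyruvate, 4.5 g/L glucose, 10% FBS. Seeded at 300,000 cells/well in 6-well dishes, treated 24 h later with compound in DMSO. Vehicle and medium-only controls. Detached with EDTA-trypsin, PBS-washed, stained with annexin V-FITC and PI 15 min at room temperature in dark. Total apoptosis = early + late. Mean ± SD, two independent experiments.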

For assay [2], the system named is B16-F10. As to the kind of experiment: Induction of apoptosis in mouse B16F10 cells assessed as necrotic cells at 30 uM after 24 hrs using annexin V-FITC/propidium iodide staining by flow cytometry. Format: functional. In outline:
(§2)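 B16-F10 cells grown in DMEM with 4 mM L-glutamine, 1 mM pyruvate, 4.5 g/L glucose and 10% FBS. 300,000 cells/well were plated, then treated in DMSO after 24 h. Vehicle and medium-alone controls were included. Cells were detached with EDTA-trypsin, PBS-washed and set at 1 × 10^6 cells/mL in binding buffer. Annexin V-FITC/PI staining ran 15 min at room temperature in the dark, followed by flow cytometry within 1 h.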

The subject of assay [3] is B16-F10. As to the kind of experiment: Induction of apoptosis in mouse B16F10 cells assessed as early/late apoptotic cells at 30 uM after 24 hrs using annexin V-FITC/propidium iodide staining by flow cytometry. Format: functional. In outline: as §2
Assay [4] relates to B16-F10. Description: Induction of apoptosis in mouse B16F10 cells assessed as total apoptosis at 20 uM after 24 hrs using annexin V-FITC/propidium iodide staining by flow cytometry. Format: functional. In outline:
(§3)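 B16-F10 cells in DMEM/10% FBS were plated at 300,000 cells/well, then treated 24 h later, in duplicate, in DMSO at […] for 24 or 48 h. Vehicle and medium controls were included. Annexin V-FITC/PI staining ran 15 min at room temperature in the dark. Total apoptosis (early + late) was read by flow cytometry as mean ± SD from two independent experiments.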

The subject of assay [5] is B16-F10. Description: Induction of apoptosis in mouse B16F10 cells assessed as total apoptosis at 20 uM after 48 hrs using annexin V-FITC/propidium iodide staining by flow cytometry. In kind it is functional, cell-based. A digest of the protocol: as §3
For assay [6], the system named is B16-F10. Description: Induction of apoptosis in mouse B16F10 cells assessed as total apoptosis at 1 to 10 uM after 48 hrs using annexin V-FITC/propidium iodide staining by flow cytometry. Format: functional, cell-based. In outline:
as §1

For assay [7], the system named is B16-F10. Description: Induction of apoptosis in mouse B16F10 cells assessed as total apoptosis at 1 uM after 24 hrs using annexin V-FITC/propidium iodide staining by flow cytometry. Format: functional. In outline:
as §1

The source made the active and inactive calls. The rule behind the calls is not given here.

`CC1(C)CC[C@]2(C#N)CC[C@]3(C)C(=CC[C@@H]4[C@@]5(C)C[C@@H](O)[C@H](O)C(C)(C)[C@@H]5CC[C@]43C)[C@@H]2C1`: the outcome with B16-F10 [1] and in the assay on B16-F10 [5] was Active. Moreover, the Activity is <10% in the assay on B16-F10 [2], 80% with B16-F10 [3], 70% in the assay on B16-F10 [4] and 78.75% in the assay on B16-F10 [7]. In addition, in the assay on B16-F10 [6], the outcome was inactive.

`CC(=O)O[C@@H]1C[C@]2(C)[C@H]3CC=C4[C@@H]5CC(C)(C)CC[C@]5(C#N)CC[C@@]4(C)[C@]3(C)CC[C@H]2C(C)(C)[C@H]1OC(C)=O`: the outcome with B16-F10 [1] and in the assay with B16-F10 [5] was Active. Also, the Activity is recorded as <10% in the assay with B16-F10 [2], 80% with B16-F10 [3], 70% in the assay on B16-F10 [4] and 68.62% in the assay with B16-F10 [7]. In addition, in the assay on B16-F10 [6], the result was inactive.

On to `CC1(C)CC[C@]2(C(=O)[O-])CC[C@]3(C)C(=CC[C@@H]4[C@@]5(C)C[C@@H](O)[C@H](O)C(C)(C)[C@@H]5CC[C@]43C)[C@@H]2C1.[Na+]` [SODIUM MASLINATE], for which the Activity in the assay with B16-F10 [2] was <10%; with B16-F10 [3] it was 80%; with B16-F10 [4], 70%; with B16-F10 [7], 56.67%.

`CC1(C)CC[C@]2(C(=O)OCc3ccccc3)CC[C@]3(C)C(=CC[C@@H]4[C@@]5(C)C[C@@H](O)[C@H](O)C(C)(C)[C@@H]5CC[C@]43C)[C@@H]2C1` [BENZYL MASLINATE]: the result with B16-F10 [1] and in the assay with B16-F10 [5] was Active. The Activity was <10% with B16-F10 [2], 80% in the assay with B16-F10 [3], > 70% in the assay on B16-F10 [4] and 87.5% in the assay with B16-F10 [7]. Moreover, in the assay with B16-F10 [6], the outcome was inactive.
